Experimental data of several laboratories.
Protocols differ between the studies behind these lines.
Effect on: cell growth or viability

Compound	cell line	method	tested at	time	endpoint	result
CNC(=O)c1ccccc1Sc1ccc2c(/C=C/c3ccccn3)n[nH]c2c1	BaF3	ATP luminescence	–	72 h	GI50	1.31 µM
COc1ccccc1S(=O)(=O)Nc1ccc2c(c1)CN(C)C(=O)N2	NALM-6	ATP luminescence	–	–	GI50	8 µM
CNC(=O)c1cc(Oc2ccc(NC(=O)Nc3ccc(Cl)c(C(F)(F)F)c3)c(F)c2)ccn1	BaF3	ATP luminescence	–	72 h	GI50	1.81 µM
Oc1ccc(Nc2nc(-c3ccc(Cl)cc3)cs2)cc1	WM-115	MTS	–	48 h	IC50	23.8 µM
COc1cc(N2CCC(N3CCN(C)CC3)CC2)ccc1Nc1ncc(Cl)c(Nc2ccccc2P(C)(C)=O)n1	BaF3	–	–	72 h	GI50	2.1 µM
COc1ccc(-c2ccc(-c3ccc(C(=N)N)nc3)s2)cc1	SF-268	SRB	–	–	GI50	1.76 µM
CNC(=O)c1ccccc1Sc1ccc2c(N)n[nH]c2c1	BaF3	CCK-8	–	–	GI50	7.9 µM
COc1cccc(Oc2ccccc2NC(=O)CNC(=O)c2cccc3ccccc23)c1	SF-268	SRB	–	48 h	GI50	0.55 µM
O=C(N/N=C/c1c(O)ccc2ccccc12)c1cc(-c2ccc3ccccc3c2)n[nH]1	WM-115	MTS	–	72 h	IC50	1.8 µM
C=CC(=O)N1CCC[C@@H](n2nc(-c3ccc(Oc4ccccc4)cc3)c3c(N)ncnc32)C1	NALM-6	ATP luminescence	–	72 h	GI50	2.8 µM
COc1cc(-c2ccc(-c3ccc(C(=N)N)nc3)s2)cc(OC)c1OC	SF-268	SRB	–	–	GI50	14.6 µM
COc1ccc(NC(=O)Nc2ccc(OCc3ncc(C)c(OC)c3C)cc2)cc1	L02	MTT	–	72 h	IC50	> 100 µM
O=C1Nc2ccccc2C1=NNc1nnc2n1N=C(c1ccccc1)CS2	SF-268	SRB	10 µM	–	inhibition	31%
COc1ccnc(COc2ccc(NC(=O)Nc3cccc(C(F)(F)F)c3)cc2)c1OC	L02	MTT	–	72 h	IC50	> 100 µM
CC(C)(C)n1ncc2c(Nc3ccc(OC(F)(F)F)cc3)ncnc21	BaF3	ATP luminescence	–	–	EC50	> 10 µM
COc1ccc(NC(=O)Nc2ccc(OCc3nccc(OCC(F)(F)F)c3C)cc2)cc1	L02	MTT	–	72 h	IC50	> 100 µM
Nc1n[nH]c2cc(I)ccc12	BaF3	CCK-8	–	–	GI50	> 10 µM
